What was measured:
[1] = test system: Mus musculus; experiment: Percentage increased life span against L1210 leukemia cells in mice;(1.08 mmol/kg dosage); assay type: functional
In short: (§1)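 CDF1 mice (17–18 g) inoculated with L1210 lymphoid leukaemia cells per NIH protocol 1.100. A single 1.08 mmol/kg dose was given 24 h after inoculation. %ILS = (treated/control − 1) × 100 on survival times, with vehicle-treated mice as controls. Survivors beyond 30 days were counted separately.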

[2] = test system: Mus musculus; experiment: Percentage increased life span against L1210 leukemia cells in mice (1.08 mmol/kg dosage); Toxic; assay type: toxicity, organism-based; in short: as §1
[3] = test system: CCRF-CEM; experiment: cytotoxicity against leukemia subpanel (CCRF-CEM); Experiment 2; assay type: functional; details: Homo sapiens
In short: (§2)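 NCI 60 human tumour cell line screen. Compound dissolved in DMSO and tested at five concentrations (10^-4–10^-8 M). Growth followed over time as percent growth, with zero-time population set to zero. Value is log10 GI50, the log molar concentration giving 50% growth inhibition. Experiment 1 and Experiment 2 are separate runs.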

[4] = test system: HL-60; experiment: cytotoxicity against leukemia subpanel (HL-60 (TB)); Experiment 1; assay type: functional; details: Homo sapiens; in short: as §2
[5] = test system: RPMI-8226; experiment: cytotoxicity against leukemia subpanel (RPMI-8226); Experiment 2; assay type: functional; details: Homo sapiens; in short: as §2
[6] = test system: K562; experiment: cytotoxicity against leukemia subpanel (K562); Experiment 1; assay type: functional; details: Homo sapiens; in short: as §2
[7] = MGDH represents the selectivity or relative sensitivity of the tumor cell panel to the drug.; Experiment 2; assay type: functional
In short: (§3)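 NCI 60-line screen, DMSO solutions at five concentrations (10^-4–10^-8 M). Log10 GI50 was found per line. MG MID is the calculated mean over all panels. Sensitivity is expressed as the log-scale difference of a line or subpanel from that mean. Experiment 1 and Experiment 2 are separate runs.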

[8] = test system: MOLT-4; experiment: cytotoxicity against leukemia subpanel (MOLT-4); Experiment 1; assay type: functional; details: Homo sapiens; in short: as §2
[9] = test system: DMS-273; experiment: cytotoxicity against small cell lung cancer subpanel (DMS 273); Experiment 2; assay type: functional; details: Homo sapiens; in short: as §2
[10] = test system: SR; experiment: cytotoxicity against leukemia subpanel (SR); Experiment 2; assay type: functional; details: Homo sapiens; in short: as §2
[11] = test system: DMS-114; experiment: cytotoxicity against small cell lung cancer subpanel (DMS 114); Experiment 1; assay type: functional; details: Homo sapiens; in short: as §2
[12] = test system: DMS-114; experiment: cytotoxicity against small cell lung cancer subpanel (DMS 114); Experiment 2; assay type: functional; details: Homo sapiens; in short: as §2
[13] = test system: MOLT-4; experiment: cytotoxicity against leukemia subpanel (MOLT-4); Experiment 2; assay type: functional; details: Homo sapiens; in short: as §2
[14] = test system: SR; experiment: cytotoxicity against leukemia subpanel (SR); Experiment 1; assay type: functional; details: Homo sapiens; in short: as §2
[15] = MGDH represents the selectivity or relative sensitivity of the tumor cell panel to the drug.; Experiment 1; assay type: functional; in short: as §3
[16] = test system: HL-60; experiment: cytotoxicity against leukemia subpanel (HL-60 (TB)); Experiment 2; assay type: functional; details: Homo sapiens; in short: as §2
[17] = test system: DMS-273; experiment: cytotoxicity against small cell lung cancer subpanel (DMS 273); Experiment 1; assay type: functional; details: Homo sapiens; in short: as §2
[18] = test system: K562; experiment: cytotoxicity against leukemia subpanel (K562); Experiment 2; assay type: functional; details: Homo sapiens; in short: as §2
[19] = test system: CCRF-CEM; experiment: cytotoxicity against leukemia subpanel (CCRF-CEM); Experiment 1; assay type: functional; details: Homo sapiens; in short: as §2
[20] = test system: RPMI-8226; experiment: cytotoxicity against leukemia subpanel (RPMI-8226); Experiment 1; assay type: functional; details: Homo sapiens; in short: as §2

O=P1(N(CCCl)CCCl)NCCCO1 (stereo unspecified) [CYCLOPHOSPHAMIDE ANHYDROUS]
ILS [1]: >187%

CN1C(OO)CCOP1(=O)N(CCCl)CCCl (stereo unspecified)
ILS [2]: Toxic

CCN(CC)C(=S)SC1CCOP(=O)(N(CCCl)CCCl)N1C (stereo unspecified)
GI50 [3]: 39.8 nM | GI50 [4]: 31.6 nM | GI50 [5]: 398 nM | GI50 [6]: 52.5 nM | MGDH GI50 [7]: 87.78 | GI50 [8]: 49 nM | GI50 [9]: 380 nM | GI50 [10]: 389 nM | GI50 [11]: 170 nM | ILS [1]: >92% | GI50 [12]: 209 nM | GI50 [13]: 69.2 nM | GI50 [14]: 37.1 nM | MGDH GI50 [15]: 69.72 | GI50 [16]: 288 nM | GI50 [17]: 120 nM | GI50 [18]: 87.1 nM | GI50 [19]: 31.6 nM | GI50 [20]: 331 nM

Source: ChEMBL document CHEMBL1128257, “Chemically stable N-methyl-4-(alkylthio)cyclophosphamide derivatives as prodrugs of 4-hydroxycyclophosphamide” (J Med Chem, 1995)
